# Reference: ChEMBL document CHEMBL1134346, “Labeling and evaluation of N-[11C]methylated quinoline-2-carboxamides as potential radioligands for visualization of peripheral benzodiazepine receptors” (J Med Chem, 2001)
# Organism: Rattus norvegicus
# Assay: Tissue (spleen) distribution in Albino male CD rats after 5 minutes expressed as percent of injected dose per gram of organ.
# Assay type: ADME, organism-based
# Details: in vivo
# Summary of the method: (§1)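 Male albino CD rats (225-250 g) received the 11C-labelled radioligand in saline by tail-vein injection. Three rats per time point were decapitated under light ether anaesthesia at 5, 15, 30, 60 or 90 min. Blood was collected heparinized and plasma separated by centrifugation. The pituitary was dissected from the brain. Lung, liver (three-lobe pieces) and right deltoid muscle were sampled, washed in cold saline, gamma-counted and weighed. Results are %I.D./g.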
row,I.D./g,Compound
1,0.5%,CCC(C)N(C)C(=O)c1nc2ccccc2c(-c2ccccc2)c1C (stereo not given)

# Organism: Rattus norvegicus
# Assay: Tissue (spleen) distribution in Albino male CD rats after 60 minutes expressed as percent of injected dose per gram of organ.
# Assay type: ADME, organism-based
# Details: in vivo, 1 h
row,I.D./g,Compound
1,1.25%,CCC(C)N(C)C(=O)c1nc2ccccc2c(-c2ccccc2)c1C (stereo not given)

# Organism: Rattus norvegicus
# Assay: Tissue (testicle) distribution in Albino male CD rats after 15 minutes expressed as percent of injected dose per gram of organ.
# Assay type: ADME, organism-based
# Details: in vivo, 0.25 h
# Summary of the method: as §1
row,I.D./g,Compound
1,0.05%,CCC(C)N(C)C(=O)c1nc2ccccc2c(-c2ccccc2)c1C (stereo not given)

# Organism: Rattus norvegicus
# Assay: Tissue (liver) distribution in Albino male CD rats after 15 minutes expressed as percent of injected dose per gram of organ.
# Assay type: ADME, organism-based
# Details: in vivo, 0.25 h
# Summary of the method: (§2)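 Radioligand given in saline into tail vein of male albino CD rats (225-250 g); 100-200 µCi per animal, 1-2 Ci/µmol at injection depending on radioligand. Three rats per time point were decapitated under light ether anaesthesia. Blood, plasma, brain regions and washed organs were weighed and gamma-counted. Uptake is %I.D./g tissue, mean ± SD.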
row,I.D./g,Compound
1,0.5%,CCC(C)N(C)C(=O)c1nc2ccccc2c(-c2ccccc2)c1C (stereo not given)

# Organism: Rattus norvegicus
# Assay: Tissue (liver) distribution in Albino male CD rats after 30 minutes expressed as percent of injected dose per gram of organ.
# Assay type: ADME, organism-based
# Details: in vivo, 0.5 h
# Summary of the method: as §1
row,I.D./g,Compound
1,0.55%,CCC(C)N(C)C(=O)c1nc2ccccc2c(-c2ccccc2)c1C (stereo not given)

# Organism: Rattus norvegicus
# Assay: Tissue (liver) distribution in Albino male CD rats after 5 minutes expressed as percent of injected dose per gram of organ.
# Assay type: ADME, organism-based
# Details: in vivo
# Summary of the method: as §1
row,I.D./g,Compound
1,0.64%,CCC(C)N(C)C(=O)c1nc2ccccc2c(-c2ccccc2)c1C (stereo not given)

# Organism: Rattus norvegicus
# Assay: Tissue (liver) distribution in Albino male CD rats after 90 minutes expressed as percent of injected dose per gram of organ.
# Assay type: ADME, organism-based
# Details: in vivo, 1.5 h
# Summary of the method: as §1
row,I.D./g,Compound
1,0.27%,CCC(C)N(C)C(=O)c1nc2ccccc2c(-c2ccccc2)c1C (stereo not given)

# Target: Translocator protein (Rattus norvegicus) (UniProt P16257)
# Sequence (P16257 whole entry, looked up): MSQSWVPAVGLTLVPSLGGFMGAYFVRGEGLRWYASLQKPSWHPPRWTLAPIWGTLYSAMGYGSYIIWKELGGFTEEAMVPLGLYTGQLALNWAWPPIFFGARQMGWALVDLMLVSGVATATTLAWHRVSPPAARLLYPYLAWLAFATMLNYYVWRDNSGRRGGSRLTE
# Assay: Tissue (lung) concentration of radioactivity at 30 min post-injection into Albino male CD rats after pretreatment with cold PK 11195.
# Assay type: functional
# Details: not given
# Summary of the method: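 Blocking study in male albino CD rats, five per group. Immediately before the 11C radioligand (in saline, i.v. tail vein), rats received 30 µL tail-vein PK 11195 (5 mg/kg; 1.4-1.6 mg) in DMSO:EtOH 1:1, or vehicle. Rats were decapitated at 30 min. Tissues were dissected, washed, gamma-counted and weighed as in the biodistribution study. Results are %I.D./g.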
row,I.D./g,Compound
1,< 0.14%,CCC(C)N(C)C(=O)c1nc2ccccc2c(-c2ccccc2)c1C (stereo not given)

# Organism: Rattus norvegicus
# Assay: Tissue (lung) distribution in Albino male CD rats after 5 minutes expressed as percent of injected dose per gram of organ.
# Assay type: ADME, organism-based
# Details: in vivo
# Summary of the method: as §1
row,I.D./g,Compound
1,3.09%,CCC(C)N(C)C(=O)c1nc2ccccc2c(-c2ccccc2)c1C (stereo not given)

# Organism: Rattus norvegicus
# Assay: Tissue (blood) distribution in Albino male CD rats after 30 minutes expressed as percent of injected dose per gram of organ.
# Assay type: ADME, organism-based
# Details: in vivo, 0.5 h
# Summary of the method: as §2
row,I.D./g,Compound
1,0.06%,CCC(C)N(C)C(=O)c1nc2ccccc2c(-c2ccccc2)c1C (stereo not given)

# Organism: Rattus norvegicus
# Assay: Tissue (blood) distribution in Albino male CD rats after 5 minutes expressed as percent of injected dose per gram of organ.
# Assay type: ADME, organism-based
# Details: in vivo
# Summary of the method: as §2
row,I.D./g,Compound
1,0.13%,CCC(C)N(C)C(=O)c1nc2ccccc2c(-c2ccccc2)c1C (stereo not given)

# Organism: Rattus norvegicus
# Assay: Tissue (adrenal gland) concentration of radioactivity at 30 min post-injection into Albino male CD rats with vehicle.
# Assay type: ADME, organism-based
# Details: in vivo, 0.5 h
# Summary of the method: (§3)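 Separate groups of five rats received tail-vein PK 11195 (1.4-1.6 mg; 5 mg/kg) in 30 µL DMSO:EtOH 1:1, or vehicle alone, immediately before iv radioligand (90-170 µCi in saline, 0.9-1 Ci/µmol). Rats were decapitated at 30 min and tissues gamma-counted; values are %I.D./g.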
row,I.D./g,Compound
1,1.6%,CCC(C)N(C)C(=O)c1nc2ccccc2c(-c2ccccc2)c1C (stereo not given)

# Organism: Rattus norvegicus
# Assay: Tissue (adrenal gland) distribution in Albino male CD rats after 60 minutes expressed as percent of injected dose per gram of organ.
# Assay type: ADME, organism-based
# Details: in vivo, 1 h
# Summary of the method: as §2
row,I.D./g,Compound
1,2.27%,CCC(C)N(C)C(=O)c1nc2ccccc2c(-c2ccccc2)c1C (stereo not given)

# Organism: Rattus norvegicus
# Assay: Tissue (adrenal gland) distribution in Albino male CD rats after 90 minutes expressed as percent of injected dose per gram of organ.
# Assay type: ADME, organism-based
# Details: in vivo, 1.5 h
# Summary of the method: as §2
row,I.D./g,Compound
1,1.8%,CCC(C)N(C)C(=O)c1nc2ccccc2c(-c2ccccc2)c1C (stereo not given)

# Organism: Rattus norvegicus
# Assay: Tissue (spleen) distribution in Albino male CD rats after 30 minutes expressed as percent of injected dose per gram of organ.
# Assay type: ADME, organism-based
# Details: in vivo, 0.5 h
# Summary of the method: as §1
row,I.D./g,Compound
1,1.25%,CCC(C)N(C)C(=O)c1nc2ccccc2c(-c2ccccc2)c1C (stereo not given)

# Organism: Rattus norvegicus
# Assay: Tissue (muscle) distribution in Albino male CD rats after 5 minutes expressed as percent of injected dose per gram of organ.
# Assay type: ADME, organism-based
# Details: in vivo
# Summary of the method: as §1
row,I.D./g,Compound
1,0.11%,CCC(C)N(C)C(=O)c1nc2ccccc2c(-c2ccccc2)c1C (stereo not given)

# Organism: Rattus norvegicus
# Assay: Tissue (cortex) concentration of radioactivity at 30 min post-injection into Albino male CD rats with vehicle.
# Assay type: ADME, organism-based
# Details: in vivo, 0.5 h
# Summary of the method: as §3
row,I.D./g,Compound
1,0.05%,CCC(C)N(C)C(=O)c1nc2ccccc2c(-c2ccccc2)c1C (stereo not given)

# Organism: Rattus norvegicus
# Assay: Tissue (cortex) distribution in Albino male CD rats after 15 minutes expressed as percent of injected dose per gram of organ.
# Assay type: ADME, organism-based
# Details: in vivo, 0.25 h
# Summary of the method: as §2
row,I.D./g,Compound
1,0.07%,CCC(C)N(C)C(=O)c1nc2ccccc2c(-c2ccccc2)c1C (stereo not given)

# Organism: Rattus norvegicus
# Assay: Tissue (cortex) distribution in Albino male CD rats after 30 minutes expressed as percent of injected dose per gram of organ.
# Assay type: ADME, organism-based
# Details: in vivo, 0.5 h
# Summary of the method: as §2
row,I.D./g,Compound
1,0.07%,CCC(C)N(C)C(=O)c1nc2ccccc2c(-c2ccccc2)c1C (stereo not given)

# Organism: Rattus norvegicus
# Assay: Tissue (cortex) distribution in Albino male CD rats after 5 minutes expressed as percent of injected dose per gram of organ.
# Assay type: ADME, organism-based
# Details: in vivo
# Summary of the method: as §2
row,I.D./g,Compound
1,0.12%,CCC(C)N(C)C(=O)c1nc2ccccc2c(-c2ccccc2)c1C (stereo not given)
